Measurements pooled from the literature.
Compare with care: the assays were run in different laboratories.
Target: B2 bradykinin receptor (BDKRB2, Homo sapiens, UniProt P30411)
Sequence (P30411 1-391, as in one of the studies): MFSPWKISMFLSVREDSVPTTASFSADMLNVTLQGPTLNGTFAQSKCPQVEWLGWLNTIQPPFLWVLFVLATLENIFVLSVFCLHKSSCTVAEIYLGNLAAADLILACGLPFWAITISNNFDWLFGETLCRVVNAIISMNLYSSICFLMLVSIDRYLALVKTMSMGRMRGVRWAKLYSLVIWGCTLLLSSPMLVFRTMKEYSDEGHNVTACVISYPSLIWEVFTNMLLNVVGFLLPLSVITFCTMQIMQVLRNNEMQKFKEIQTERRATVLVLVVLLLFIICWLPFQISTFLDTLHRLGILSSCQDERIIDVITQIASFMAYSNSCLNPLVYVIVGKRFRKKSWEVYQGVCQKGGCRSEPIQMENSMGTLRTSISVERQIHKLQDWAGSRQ

`c1ccc(C(NCCNC(c2ccccc2)c2ccccc2)c2ccccc2)cc1` has an inhibition of 17% (cell-free assay; 10 µM).
`CC(C)N1CCC[C@H]1CNC(=O)c1cn(C2CCCC2)c(=O)c2c1c1ccccc1n2C` has an inhibition of 11% (ligand displacement; radioligand; 10 µM).
The inhibition of `C[C@H](C(=O)N[C@H]1COc2ccccc2[C@@H]1S(C)(=O)=O)c1ccc(F)cc1` is reported as 8% (cell-free assay; 10 µM).
The inhibition of `COCc1c(-c2cc3cc(C)cc(OC)c3s2)c2c(N)ncnn2c1CN1CCNC(=O)C1` is reported as 3% (ligand displacement; radioligand; 10 µM).
For `CN(CCN1CCC(OC(=O)Nc2ccccc2-c2ccccc2)CC1)C(=O)c1ccc(CN2CCC(C(N)=O)CC2)cc1`, the inhibition was -6% (ligand displacement; radioligand; 1 µM).
`O=C(Nc1cccnn1)N1CCN([C@@H]2CCOc3cc(C(F)(F)F)ccc32)CC1` has an inhibition of 10% (cell-free assay; 20 µM).
For `CCN(CC)CCCC[C@H](NC(=O)[C@H](CC(C)C)NC(=O)[C@H](C)NC(=O)[C@H](Cc1ccccc1)NC(=O)c1ccc(C(C)(C)C)cc1)C(=O)N[C@@H](CO)C(=O)OC`, the inhibition was -7% (ligand displacement; radioligand; 10 µM).
`COc1ccc(S(=O)(=O)N2CCCCC2)cc1C` has an inhibition of under 30% (ligand displacement; radioligand; 10 µM).
